Fewer inactive variants are shown than the library holds.

The labels stand for the following.
B1: tRNA (parent)
chain: CUCUCGGUAGCCAAGUUGGUUUAAGGCGCAAGACUUUAAUUUAUCACUACGAAAUCUUGAGAUCGGGCGUUCGACUCGCCCCCGGGAGAUUUUUUCCUCGAGCAA

The variants in the data set derive from B1. In words: nonsense suppression (GFP-seq) (ratio to wild type); higher = more function; SUP4oc tRNA, yeast GFP reporter sort-seq. A digest of the protocol: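 To measure nonsense suppression, tRNA variants from a library carrying ~3% random mutations were integrated into the yeast genome alongside RFP and a GFP ochre reporter under galactose control. Growth took place in raffinose/galactose medium supplemented with 80 mg/L adenine, followed by sorting into GFP/RFP bins and Illumina sequencing of each bin (phred ≥30). For each variant with ≥100 reads and ≥30 cells, the bin median GFP/RFP values were weighted by its estimated cell share per bin and referenced to the unmutated parent tRNA.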
Consider CUCUCGGUAGCCAAGUUAGUUUAAGGCGCGAGACUUUAAUUUAUCACUACGAAAUCUUGAGAUCGGGCGUUCGACUCGCCCCCGGGAGAUUUUUUCCUCGAGCAA, for which the nonsense suppression is 0.0263.
For the variant CUCUCGGUAGCCAAGUUAGUUUACGGCGCAAGACUUUAAUUUAUCACUACGAAAUCUUGAGAUCGGGCGUUCGACUCGCCCCCGGGAGAUUUUUUCCUCGAGCAA, the nonsense suppression worked out at 0.0483.
As for CUCUCGGUAGCCAAGUGGGUUUAAGGCGCAAGACUUUAAUUUAUCACUACGAAGUCCUGAGAUCGGGCGUUCGACUCGCCCCCGGGAGAUUUUUUCCUCGAGCAA, the nonsense suppression was no more than 0.026.
For CUCUCGGUAGCCAAGUGGGUUUACGGCGCAAGACUUUAAUUUAUCACUACGAAAUCUUGAGAUCGGGCGUUCGACUCGCCCCCGGGAGAUUUUUUCCUCGAGCAA, the nonsense suppression came out at 0.653.
To CUCUCGGUAGCCAAGUGGGUUUAUGGCGCAAGACUUUAAUUUAUCACUACGAAAUCUUGAGAUCGGGCGUUCGACUCGCCCCCGGGAGAUUUUUUCCUCGAGCAA belongs 0.159; to CUCUCGGUAGCCAAGUCGGUUUAAGGCGCAAGACUUUAAUUUAUCACUACGAAACCUUAAGAUCGCGCGUUCGACUCGCCCCCGGGAGAUUUUUUCCUCGAGCAA, no more than 0.026.
Turning to CUCUCGGUAGCCAAGUGGGUUGAAGGCGCAAGACUUUAAUUUAUCACUACGAAAUCUUGAGAUCGGGCGUUCGACUCGCCCCCGGGAGAUUUUUUCCUCGAGCAA, the nonsense suppression is 1.04.
As for CUCUCGGUAGCCAAGUCGGUUUAAGGCGCAAGACUUUAAUUUAUCACUACGAAAUCUUGAGAGCGGGCGUUCGACUCGCCCCCGGGAGAUUUUUUCCUCGAGCAA, the nonsense suppression was 0.804.
Regarding CUCUCGGUAGCCAAGUCGGUUUAAGGCGCAAGACUUUAAUUUAUCACUACGAAAUCUUGAGAACGGGCGUUCGACUCGCCCCCGGGAGAUUUUUUCCUCGAGCAA, the nonsense suppression turned out to be 0.197.
On to CUCUCGGUAGCCAAGUCGGUUUAAGGCGCAAGACUUUAAUUUAUCACUACGAAAUCUUGAGACCGGGCGUUCGACUCGCCCCCGGGAGAUUUUUUCCUCGAGCAA, for which the nonsense suppression worked out at 1.18.
As for CUCUCGGUAGCCAAGUGGGUUUAAGGCACAAGACUUUAAUUUAUCACUACGAAAUCUUGAGAUCGGGCGUUCGACUCGCCCCCGGGAGAUUUUUUCCUCGAGCAA, the nonsense suppression was 1.12.
Regarding CUCUCGGUAGCCAAGUGGGUUUAAGGCCCAAGACUUUAAUUUAUCACUACGAAAUCUUGAGAUCGGGCGUUCGACUCGCCCCCGGGAGAUUUUUUCCUCGAGCAA, the nonsense suppression was found to be 0.209.
With CUCUCGGUAGCCAAGUCGGUUAAAGGCGCAAGACUUUAAUUUAUCACUACGAAAUCUUGAGAUCGGGCGUUCGACUCGCCCCCGGGAGAUUUUUUCCUCGAGCAA, the nonsense suppression came to 0.758.
Turning to CUCUCGGUAGCCAAGUCGGUUUAAGGCGCAAGACUUUAAUUUAUCACUACGAAAUCUUGAGAUCGGGCGUUCGACUCGCCCCCGGGAUAUUUUUUCCUCGAGCAA, the nonsense suppression was no more than 0.026.
As for CUCUCGGUAGCCAAGUGGGUUUAAGGCGCAAGUCUUUAAUUUAUCACUACGAAAUCUUGAGACCCGGCGUUCGACUCGCCCCCGGGAGAUUUUUUCCUCGAGCAA, the figure is no more than 0.026; as for CUCUCGGUAGCCAAGUGGGUUUAAGGCGCAGGACUUUAAUUUAUCACUACGAAAUCUUGAGAUCGGGCGUUCGACUCGCCCCCGGGAGAUUUUUUCCUCGAGCAA, 1.15.
In the case of CUCUCGGUAGCCAAGUGGGUUUAAGGCGCAAGACUUUAAUUUAUCACUACGAAUUCUUGACAUCGGGCGUUCGACUCGCCCCCGGGAGAUUUUUUCCUCGAGCAA, the nonsense suppression was found to be 0.162.
To CUCUCGGUAGCCAAGUGGGUUUAAGGCGCAAGACUUUAAUUUAUCACUACGAAAUCUUGAGAUCGGGCGUUCGACUCGCCCCCGGGAGAUUUUUUCCUCGAGCAA belongs 0.999; to CUCUCGGUAGCCAAGUCGGUUCAAGGCGCAAGACUUUAAUUUAUCACUACGAAAUCUUGGGAUCGGGCGUUCGACUCGCCCCCGGGAGAUUUUUUCCUCGAGCAA, 0.348.
Regarding CUCUCGGUAGCCAAGUGGGUUUAAGGCGCAAGACUUUAAUUUAUCACUACGAAGGCUUGAGAUCGGGCGUUCGACUCGCCCCCGGGAGAUUUUUUCCUCGAGCAA, the nonsense suppression is no more than 0.026.
With CUCUCGGUAGCCAAGUGGGUUUAAGGCGCAAGACUUUAAUUUAUCACUACGAAAUCUUGAGAUAGGGCGUUCGACUCGCCCCCGGGAGAUUUUUUCCUCGAGCAA, the nonsense suppression is 0.0364.
As for CUCUCGGUAGCCAAGUGGGUUUAAGGCGCGAGACUUUAAUUUAUCACUACGAAAUCUUGAGAUCGGGCGUUCGACUCGCCCCCGGGAGAUUUUUUCCUCGAGCAA, the figure is 0.397; as for CUCUCGGUAGCCAAGUGGGUUUAAGGCGCUAGACUUUAAUUUAUCACUACGAAAUCUUGAGAUCGGGCGUUCGACUCGCCCCCGGGAGAUUUUUUCCUCGAGCAA, 0.0613; as for CUCUCGGUAGCCAAGUGGGUUUAAGGCGCAAGACUUUAAUUUAUCACUACGAAAUCUUGAGAUCGGGAUUUCGACUCGCCCCCGGGAGAUUUUUUCCUCGAGCAA, no more than 0.026.
To CUCUCGGUAGCCAAGUGGGUUUAAGGCGCAAGACUUUAAUUUAUCACUACGAAAUCUUGAGAUCGGGCGUUCGACUCGCCCCCGGGGGAUUUUUUCCUCGAGCAA belongs 0.752; to CUCUCGGUAGCCAAGUCGGUUUAAGGCGCAAGACUUUAAUUUAUCACUACGAAAUCUUGAGAUCGGGCGUUCGACCCGCCCCCGGGAGAUUUUUUCCUCGAGCAA, 1.09; to CUCUCGGUAGCCAAGUGGGUUUAAGGCGCAAGACUUUAAUUUAUCACUACGAAACCUUGAGAUCGGGCGUUCGACUCGCCCCCGGGAGAUUUUUUCCUCGAGCAA, 0.0769.

These data come from the RNAGym collection of RNA variant scans (doi:10.1101/gad.245936.114).
